NS3 helicase inh: blocks Hepatitis C virus NS3 helicase unwinding. NS3 helicase DNA unwinding, Cy5 molecular beacon fluorescence. inhibition, % at 10.9 µM. actives 0.56% (n = 290,000). AID 1800;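 active = inhibition above the mean of all tested compounds plus 3 SD, set per campaign, cut at about 35% in these data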;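 note: 0% = DMSO wells and 100% = thioflavine S control wells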
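System: Hepatitis C virus NS3 helicase domain fragment enzyme | Reagent: Annealed dual-labelled DNA beacon duplex, ATP-started | Compound dosing: 10.9 µM single point, 0.8% DMSO | Incubation: 1 h reaction at 25 °C, ATP-initiated | Technique: Cy5 fluorescence | Evaluation: Percent inhibition from t60/t0 fluorescence ratio | Benchmarks: Low DMSO, high thioflavine S at 110 µM | Replication: Singlicate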
A3G deaminase: APOBEC3G (human) deaminase inhibition. Q9HC16. recombinant A3G, ssDNA deamination FAM/TAMRA fluorescence. inhibition, % at 20 µM. actives 0.28% (n = 330,000);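 active = inhibition of at least 40% at 20 µM, with no more than 30% in the related APOBEC3A deaminase screen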;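 note: plate controls were DMSO wells with A3G for no effect and wells lacking A3G enzyme for full effect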
PRMT1 inh: blocks human protein arginine methyltransferase 1; actives 1.3% (n = 370,000); recombinant PRMT1, activity-based probe fluorescence polarization; Q99873; inhibition, % at 2.79 µM;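 active = inhibition above about 21% made by adding two undisclosed values, limit read from the data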
A3A deaminase: blocks human APOBEC3A ssDNA deamination. P31941. recombinant A3A, FAM/TAMRA ssDNA deamination fluorescence. inhibition, % at 20 µM. actives 0.41% (n = 330,000);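 active = at least 40% inhibition at 20 µM here, with at most 30% in a related deaminase screen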;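 note: plate controls were A3A with DMSO for no effect and wells lacking A3A enzyme for full effect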
Target sequence (P31941 whole entry, looked up): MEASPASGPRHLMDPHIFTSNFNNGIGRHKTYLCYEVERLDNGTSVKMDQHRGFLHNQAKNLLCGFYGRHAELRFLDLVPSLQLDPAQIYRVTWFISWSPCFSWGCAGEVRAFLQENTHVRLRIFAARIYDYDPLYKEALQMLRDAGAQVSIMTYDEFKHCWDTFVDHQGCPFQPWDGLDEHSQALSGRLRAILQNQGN
ABHD5 PLIN5 PPI: blocks binding of human ABHD5 to perilipin-5; inhibition, % at 4 µM; actives 0.78% (n = 360,000); Split G. princeps luciferase complementation, luminescence, 4 h; AID 602281; Q00G26+Q8WTS1;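 active = inhibition above the mean inhibition across every tested compound plus 3 SD, cut at about 22% in these data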;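 note: 0% = DMSO only wells and the 100% control is not disclosed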
HCV core dimer: blocks dimerization of HCV core protein; AID 1899; inhibition, % at 5 µM; TR-FRET GST/Flag-core106 dimerization, 1536-well; actives 0.33% (n = 300,000);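 active = inhibition above the mean of all tested compounds plus 3 SD, set per screening campaign, cut at about 45% in these data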
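System: GST-tagged and Flag-tagged HCV core protein residues 1-106 / Input: core106 proteins, GST 13.5 nM and Flag 17 nM / Buffer or medium: KF-containing HEPES buffer, pH 7.45, DTT, CHAPS, BSA / Probe or stimulus: Eu-anti-GST and XL665-anti-Flag labelled anti-tag antibodies / Schedule: 4 h, 22.5 °C incubation / Technique: TR-FRET 671 and 617 nm emission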
NS3 hel confirm: HCV NS3 helicase inhibition, confirmation assay; shares compounds with NS3 helicase inh; NS3 helicase DNA unwinding, Cy5 molecular beacon fluorescence; inhibition, % at 10.9 µM; actives 31% (n = 1,600);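 active = inhibition above the mean of all tested compounds plus 3 SD, cutoff set per campaign, cut at about 36% in these data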
FID counter trip: counter-screen for HCV NS3 helicase inhibitors: DNA intercalator displacement. inhibition, % at 7.9 µM. AID 1945. actives 4% (n = 1,600). shares compounds with NS3 helicase inh. DNA fluorescent intercalator displacement, fluorescence; in the data active = inhibition above about 37%;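 note: 0% = vehicle and 100% = reference compound; higher means more displacement of ethidium bromide from the DNA hairpin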
FID counter DR: displaces fluorescent intercalator from DNA, HCV helicase counter-screen. AID 2172. 120 tested, under 10 active. shares compounds with NS3 helicase inh. IC50, µM. fluorescent intercalator displacement from DNA, fluorescence; call rule not given here
Starred values were filed as active, the others as inactive. Only some compounds are listed: those with a hit (about 2.9% of all), similar ones and a draw of the others.

Screening O=C(CCl)Nc1c2c(nn1-c1ccccc1)CSC2 returned NS3 helicase inh 5.5, A3G deaminase 0.9, PRMT1 inh 17.9, A3A deaminase 0.1, ABHD5 PLIN5 PPI 8.3 and HCV core dimer 12.6.
`Cc1ccc(NC(=O)CCS(=O)(=O)c2cccc3nonc23)cc1Cl` gave NS3 helicase inh 42.4*, A3G deaminase -1.2, PRMT1 inh -3.6, A3A deaminase -6.1, ABHD5 PLIN5 PPI 1.1, HCV core dimer -13.0, NS3 hel confirm -10.6 and FID counter trip 2.6.
Screening S=c1[nH]nc(-c2cccs2)n1/N=C/c1c(Cl)cccc1Cl returned NS3 helicase inh 8.8, A3G deaminase 30.2, PRMT1 inh 19.2, A3A deaminase 0.1, ABHD5 PLIN5 PPI -2.8 and HCV core dimer 4.9.
`Cc1ccc(S(=O)(=O)NCCC(=O)NCC(c2ccco2)N2CCCCC2)cc1C` (stereo not drawn) gave A3G deaminase -6.3, PRMT1 inh -4.3, A3A deaminase -4.6, ABHD5 PLIN5 PPI 5.4 and HCV core dimer 4.7.
For CC(=O)NC(c1ccc(Cl)cc1Cl)c1ccc2cccnc2c1O (stereo not drawn) the results were NS3 helicase inh 36.2*, A3G deaminase -7.9, PRMT1 inh -2.5, A3A deaminase 0.7, ABHD5 PLIN5 PPI 8.2, NS3 hel confirm 12.9 and FID counter trip -16.0.
O=C(O)C(=Cc1cccc([N+](=O)[O-])c1)c1ccc(Cl)cc1 was read as PRMT1 inh 1.5 and ABHD5 PLIN5 PPI 7.1.
Cn1nc(C(C)(C)C)cc1C(=O)N1CCC(C)(C(=O)NS(=O)(=O)C2CC2)C1 (stereo not drawn) was read as ABHD5 PLIN5 PPI 6.3.
For COc1ccccc1NC(=O)CCc1nnc2ccc(NCc3ccco3)nn12 the results were NS3 helicase inh 6.3, A3G deaminase 1.1, PRMT1 inh -1.5, A3A deaminase 8.9, ABHD5 PLIN5 PPI 8.9 and HCV core dimer 5.8.
For Cc1c(C#N)c(N)nc(Cl)c1C#N the results were NS3 helicase inh -1.3, A3G deaminase -4.4, PRMT1 inh -3.2, A3A deaminase -0.7, ABHD5 PLIN5 PPI 2.7 and HCV core dimer -1.6.
Screening COc1ccccc1N=Nc1ccc(O)c2ncccc12 returned NS3 helicase inh 40.7*, A3G deaminase 2.5, PRMT1 inh 2.2, A3A deaminase 2.3, ABHD5 PLIN5 PPI 1.7, HCV core dimer -29.5, NS3 hel confirm -18.9 and FID counter trip 2.8.
For O=C(O)CCn1c(SCCOc2ccccc2)nc2ccccc21 the results were NS3 helicase inh 40.8*, A3G deaminase -0.7, PRMT1 inh 2.6, A3A deaminase 3.2, ABHD5 PLIN5 PPI 5.5, HCV core dimer -18.6, NS3 hel confirm -16.9 and FID counter trip -2.5.
Screening O=C(/C=C/c1ccc(-c2ccccc2)o1)c1ccccc1 returned NS3 helicase inh 46.9*, A3G deaminase -3.9, PRMT1 inh 24.6*, A3A deaminase -1.0, ABHD5 PLIN5 PPI 11.5, HCV core dimer 25.4, NS3 hel confirm -18.7 and FID counter trip 0.9.
`Cn1c(NC(=O)C[n+]2cc(-c3ccc(Cl)c(Cl)c3)n3c2CCC3)cc(=O)n(C)c1=O` gave NS3 helicase inh -3.0, A3G deaminase -5.8, PRMT1 inh -0.3, A3A deaminase -0.9, ABHD5 PLIN5 PPI 6.5 and HCV core dimer -3.2.

High-throughput results deposited in PubChem by several laboratories.
